The target of series [1] is T1, DNA ligase 1 (Homo sapiens, UniProt P18858). The series is described as follows: Inhibition of human recombinant DNA ligase 1 at 100 uM by fluorescence energy transfer-based DNA joining assay relative to control. In short, it runs like this:
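Fluorescence energy transfer joining of a nicked DNA substrate (10 pmol) by purified recombinant hLigI (0.25 pmol), run in duplicate with or without 100 µM candidate inhibitor.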

Series [2] can be described thus: Partition coefficient, log P of the compound. The format is physicochemical. The note with it: octanol/water.
The nature of series [3]: Growth inhibition of human MCF10A cells at 50 uM by MTT assay relative to control. The format is cell-based. As to conditions: MCF-10A. A general note: Formazan colour is commonly taken as a measure of viable cells.
The next series relates to HCT-116. The series is described as follows: Growth inhibition of human HCT116 cells at 50 uM by MTT assay relative to control. The series is classed as functional, cell-based.
Series [4] addresses T1, DNA ligase 1. The series is described as follows: Inhibition of human recombinant DNA ligase 1 by radioactive gel-based ligation assay. In short, it runs like this:
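A 25-mer and a 5′-[32P]-labeled 18-mer were annealed to a complementary 44-mer to give a centrally nicked duplex. Labeled substrate (0.5 pmol) and hLigI (0.02 pmol) in ligation buffer were incubated with varying inhibitor concentrations for 30 min at 25 °C. Products were resolved on gels, and IC50 was derived from the concentration-dependence.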

The subject of the next series is DNA. Nature of the series: Inhibition of ethidium bromide binding to DNA at 100 uM.
Series [5] deals with T1, DNA ligase 1. The series is described as follows: Inhibition of human recombinant DNA ligase 1 in presence of 0.1% Triton X-100 by fluorescence energy transfer-based DNA joining assay relative to control.
For series [6], the target named is T1, DNA ligase 1. Nature of the series: Inhibition of human recombinant DNA ligase 1 using nicked DNA substrate by kinetic assay. In short, it runs like this: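 Initial ligation rates were measured with hLigI (0.05 pmol) and fluorescent nicked DNA substrate (0.5–100 pmol) at various inhibitor concentrations. Ki came from Lineweaver–Burk double-reciprocal plots and curve fitting.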

The record followed here is ChEMBL document CHEMBL1155879, “Identification and validation of human DNA ligase inhibitors using computer-aided drug design” (J Med Chem, 2008).

Activity calls are given as the source filed them. No cut-off for these calls is given here.

T1 sequence (P18858 whole entry): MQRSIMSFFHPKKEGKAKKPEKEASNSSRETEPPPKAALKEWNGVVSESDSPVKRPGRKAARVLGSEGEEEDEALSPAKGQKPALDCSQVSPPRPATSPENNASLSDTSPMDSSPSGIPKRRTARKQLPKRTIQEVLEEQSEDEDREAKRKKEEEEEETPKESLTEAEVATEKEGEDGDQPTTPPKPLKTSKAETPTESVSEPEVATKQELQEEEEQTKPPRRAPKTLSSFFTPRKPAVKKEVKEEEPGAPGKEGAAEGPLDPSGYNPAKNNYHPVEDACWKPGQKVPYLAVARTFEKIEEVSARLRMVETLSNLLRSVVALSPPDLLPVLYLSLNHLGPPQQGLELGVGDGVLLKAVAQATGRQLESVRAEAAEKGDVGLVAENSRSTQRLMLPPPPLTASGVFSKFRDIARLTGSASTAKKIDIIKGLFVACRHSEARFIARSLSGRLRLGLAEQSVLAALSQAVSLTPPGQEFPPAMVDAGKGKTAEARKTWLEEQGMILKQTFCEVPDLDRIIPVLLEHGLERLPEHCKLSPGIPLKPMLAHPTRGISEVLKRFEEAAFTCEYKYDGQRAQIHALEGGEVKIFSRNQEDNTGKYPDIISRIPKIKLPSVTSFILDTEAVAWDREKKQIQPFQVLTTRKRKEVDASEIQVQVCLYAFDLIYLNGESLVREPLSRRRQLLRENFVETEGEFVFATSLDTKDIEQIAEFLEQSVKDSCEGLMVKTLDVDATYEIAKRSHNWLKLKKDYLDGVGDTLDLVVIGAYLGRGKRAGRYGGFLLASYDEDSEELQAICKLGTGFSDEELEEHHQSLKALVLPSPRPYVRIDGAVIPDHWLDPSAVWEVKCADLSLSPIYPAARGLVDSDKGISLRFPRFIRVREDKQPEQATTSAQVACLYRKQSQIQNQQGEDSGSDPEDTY

Consider `O=c1[nH]ncc(N/N=C\c2ccc(O)c([N+](=O)[O-])c2)c1Cl`, for which, at DNA ligase 1 [1], the inhibition stood at 59.8%. In addition, the logP in series [2] worked out at 4.84. In addition, the growth inhibition in series [3] was determined as 70%; with HCT-116, 40%. The IC50 at DNA ligase 1 [4] was determined as 12 µM. In addition, in the series with DNA, the outcome was inactive.
As for `COc1ccc(-c2cnc3c(O)nc(O)nc3n2)cc1`, the inhibition at DNA ligase 1 [1] turned out to be 52.5%; on DNA ligase 1 [5] (concentration not given here), 39%. Further, the logP in series [2] is 1.78. In addition, the growth inhibition in series [3] was 70%; in the series with HCT-116, 40%. Further, on DNA ligase 1 [4], the IC50 is 25 µM.
With `O=C1Nc2c(C(=O)O)cccc2C1=O`, the inhibition on DNA ligase 1 [1] was 59.3%. Besides, the logP in series [2] worked out at 0.24. For the same molecule, the result at DNA ligase 1 [5] was Active. For the same molecule, the IC50 on DNA ligase 1 [4] worked out at 4 µM. For the same molecule, on DNA ligase 1 [6], the Ki came out at 4 µM.
As for `Cc1oc(C(=O)O)cc1CSCc1cc(C(=O)O)c(C)o1`, the inhibition at DNA ligase 1 [1] was 91%. The logP in series [2] turned out to be 1.87. Further, the result at DNA ligase 1 [5] was Active. The IC50 at DNA ligase 1 [4] worked out at 0.6 µM.
Consider `O=C(O)CSc1cc(Cl)c2nonc2c1[N+](=O)[O-]`, for which, at DNA ligase 1 [1], the inhibition is 60.6%. In series [2], this molecule showed a logP of 2.15. In addition, the growth inhibition in series [3] turned out to be 40%. Further, on DNA ligase 1 [5], the result was Active. The IC50 at DNA ligase 1 [4] stood at 13 µM.
With `Cc1c(Br)cc(NCC(=O)N/N=C\c2cc([N+](=O)[O-])ccc2O)cc1Br`, at DNA ligase 1 [1], the inhibition worked out at 78.3%. Also, in series [2], the logP is 4.91. The growth inhibition (in series [3]; in the series with HCT-116) was 70% each time. Also, the IC50 on DNA ligase 1 [4] stood at 8 µM. Further, the outcome in the series with DNA was inactive.
`NS(=O)(=O)c1ccc(CCNC(=O)CCS(=O)(=O)c2ccc(Br)cc2)cc1`: at DNA ligase 1 [1], the inhibition turned out to be 53.4%. In series [2], the logP turned out to be 1.42. Also, the result at DNA ligase 1 [5] was Active. In addition, the IC50 on DNA ligase 1 [4] is 8 µM.
In the same order, the values of `CSc1ccc(C(=O)O)s1` are 60.5%, 1.92, “Active” and 10 µM.
In the same order, the values of `O=C(c1ccc(O)cc1)c1ccccc1O` are 50.7%, 3.04, “Active” and 25 µM.

In general, inhibition refers to the drop in the measured response relative to a control, in per cent. As a reminder, the logP is a log measure of how a compound divides between an organic and an aqueous phase. Low readings indicate a more hydrophilic compound, high ones a more lipophilic compound. By IC50 is commonly meant the point on the concentration scale where inhibition reaches its midpoint. The term Ki denotes a measure of affinity in units of concentration, obtained from inhibition or displacement.
